Experiment [1] deals with T1, Tyrosine-protein kinase JAK2 (Homo sapiens, UniProt O60674). Put plainly: Binding affinity to wild type JAK2 JH2 (unknown origin) expressed in baculovirus infected Sf9 insect cells incubated for 30 mins by competitive fluorescence polarization assay. In short, it runs like this:
(§1)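 JAK2 JH2 domain Kd from a competitive fluorescence polarization tracer-displacement assay, with readings after 30 min and after 20 h incubation. The negative control was tracer in buffer. The positive control used enough protein to bind all tracer, at the same protein concentration used across the assays.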
For orientation: In fluorescence polarisation assays a small probe gives low polarisation when free and higher when bound to something large.

In experiment [2] the target is T1, Tyrosine-protein kinase JAK2. Put plainly: Binding affinity to wild type JAK2 JH2 (unknown origin) expressed in baculovirus infected Sf9 insect cells incubated for 20 hrs by competitive fluorescence polarization assay. In short, it runs like this: as §1
The species named for experiment [3] is Homo sapiens. Put plainly: Selectivity ratio of Kd for wild type JAK2 JH2 (unknown origin) expressed in baculovirus infected Sf9 insect cells incubated for 30 mins to Kd for wild type JAK2 JH2 (unknown origin) expressed in baculovirus infected Sf9 insect cells incubated for 20 hrs.
The species named for experiment [4] is Homo sapiens. Put plainly: Selectivity ratio of Kd for wild type JAK2 JH1 (unknown origin) expressed in baculovirus infected Sf9 insect cells incubated for 30 mins to Kd for wild type JAK2 JH2 (unknown origin) expressed in baculovirus infected Sf9 insect cells incubated for 30 mins. In short, it runs like this: (§2)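 Selectivity is the ratio of JH1 Kd to JH2 Kd, both from the same competitive fluorescence polarization assay. JH2 Kd was taken at the 30 min or 20 h incubation. Controls were tracer in buffer (negative) and saturating protein at the common protein concentration (positive).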

Experiment [5] is filed under the species Homo sapiens. Put plainly: Selectivity ratio of Kd for wild type JAK2 JH1 (unknown origin) expressed in baculovirus infected Sf9 insect cells incubated for 30 mins to Kd for wild type JAK2 JH2 (unknown origin) expressed in baculovirus infected Sf9 insect cells incubated for 20 hrs. In short, it runs like this:
as §2

Experiment [6] concerns the target T1, Tyrosine-protein kinase JAK2. Put plainly: Binding affinity to wild type JAK2 JH1 (unknown origin) expressed in baculovirus infected Sf9 insect cells incubated for 30 mins by competitive fluorescence polarization assay.

T1 sequence (O60674 whole entry, the tested form may be a part): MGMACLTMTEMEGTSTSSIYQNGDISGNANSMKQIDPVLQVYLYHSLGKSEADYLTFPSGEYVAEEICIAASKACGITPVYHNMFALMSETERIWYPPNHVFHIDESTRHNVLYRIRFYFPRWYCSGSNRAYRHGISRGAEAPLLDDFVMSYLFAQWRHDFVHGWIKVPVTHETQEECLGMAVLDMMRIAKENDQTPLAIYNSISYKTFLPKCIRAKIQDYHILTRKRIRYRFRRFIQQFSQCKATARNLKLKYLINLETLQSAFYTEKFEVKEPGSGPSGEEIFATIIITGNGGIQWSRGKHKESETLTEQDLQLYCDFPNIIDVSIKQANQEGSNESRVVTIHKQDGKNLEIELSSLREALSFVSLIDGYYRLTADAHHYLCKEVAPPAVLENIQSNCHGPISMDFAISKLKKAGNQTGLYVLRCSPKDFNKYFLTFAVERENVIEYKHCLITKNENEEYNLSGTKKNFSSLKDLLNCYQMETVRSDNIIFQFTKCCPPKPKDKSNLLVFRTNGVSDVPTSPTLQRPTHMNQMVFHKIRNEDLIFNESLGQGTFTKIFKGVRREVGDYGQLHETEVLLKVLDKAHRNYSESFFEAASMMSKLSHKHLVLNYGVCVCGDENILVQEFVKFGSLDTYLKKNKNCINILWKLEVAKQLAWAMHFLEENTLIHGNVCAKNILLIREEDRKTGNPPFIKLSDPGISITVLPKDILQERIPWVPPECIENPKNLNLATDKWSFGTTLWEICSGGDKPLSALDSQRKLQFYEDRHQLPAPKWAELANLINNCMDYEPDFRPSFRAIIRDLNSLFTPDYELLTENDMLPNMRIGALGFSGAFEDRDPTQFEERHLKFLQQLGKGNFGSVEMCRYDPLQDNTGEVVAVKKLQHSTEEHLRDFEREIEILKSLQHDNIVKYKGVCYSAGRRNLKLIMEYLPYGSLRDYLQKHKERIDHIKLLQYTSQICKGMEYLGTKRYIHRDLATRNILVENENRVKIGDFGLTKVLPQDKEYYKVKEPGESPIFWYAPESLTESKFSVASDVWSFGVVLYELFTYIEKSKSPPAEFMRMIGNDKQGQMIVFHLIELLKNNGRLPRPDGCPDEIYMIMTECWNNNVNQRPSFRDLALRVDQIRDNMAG

Broadly, the Kd is the free concentration of one partner at which half of the binding sites on the other are occupied at equilibrium, for simple one-to-one binding. Read a low Kd as a tighter complex. For the molecule `C=CC(=O)NCc1ccc(F)c(C(=O)n2nc(Nc3ccc(C(=O)NC)cc3)nc2N)c1F`, the Kd in experiment [1] amounted to 1250 nM; in experiment [2], 800 nM. The Selectivity ratio in the experiment listed under Homo sapiens [3] is 1.6.

As to `C/C=C/C(=O)NCCc1ccc(F)c(C(=O)n2nc(Nc3ccc(C(=O)NC)cc3)nc2N)c1F`, the Kd in experiment [1] came out at 578 nM; in experiment [2] it was 565 nM. For the same molecule, the Selectivity ratio in the experiment listed under Homo sapiens [3] came out at 1.

Regarding `C=CC(=O)NCCc1ccc(F)c(C(=O)n2nc(Nc3ccc(C(=O)NC)cc3)nc2N)c1F`, the Kd in experiment [1] stood at 556 nM; in experiment [2], 110 nM; in experiment [6] it was 1280 nM. The Selectivity ratio is 2.3 in the experiment filed under Homo sapiens [4], 11.6 in the experiment filed under Homo sapiens [5] and 5.1 in the experiment filed under Homo sapiens [3].

As for `C=CC(=O)NCCOc1ccc(F)c(C(=O)n2nc(Nc3ccc(C(=O)NC)cc3)nc2N)c1F`, the figures for the Kd in experiment [1], in experiment [2] and in experiment [6] were 617 nM, 154 nM and 4370 nM, respectively. The figures for the Selectivity ratio in the experiment filed under Homo sapiens [4], in the experiment filed under Homo sapiens [5] and in the experiment filed under Homo sapiens [3] were 7.1, 28.4 and 4, respectively.

For `C=CC(=O)NCCc1cc(F)c(C(=O)n2nc(Nc3ccc(C(=O)NC)cc3)nc2N)c(F)c1`, the Kd in experiment [1] turned out to be 242 nM; in experiment [2], 75 nM; in experiment [6], 830 nM. Further, the Selectivity ratio in the experiment filed under Homo sapiens [4] came to 3.4; in the experiment listed under Homo sapiens [5], 11.1; in the experiment listed under Homo sapiens [3], 3.2.

Turning to `CNC(=O)c1ccc(Nc2nc(N)n(C(=O)c3c(F)cccc3F)n2)cc1`, the Kd came to 171 nM in experiment [1] and 263 nM in experiment [2]. Further, the Selectivity ratio in the experiment listed under Homo sapiens [3] was 0.65.
